Source: PubChem (Broad Institute)
IDH1 mut inh – IDH1 R132H (human) inhibition. O75874. IDH1 R132H reductase, diaphorase/resazurin fluorescence, 60 min. inhibition, % at 10 µM. 0.18% of 70,000 active. AID 624101; in the data active means inhibition above about 34%; inconclusive means no clear call, values can overlap the other calls; inactive means below about 11%
T cruzi growth-1 – T. cruzi proliferation inhibition; T. cruzi beta-gal in NIH3T3, GalScreen luminescence, 90 h; inhibition, % at 8.34 µM; 5.9% of 77,000 active; AID 624255;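 active means mean inhibition above about 93%, with at least 55% of replicates each passing it, limit read from the data, passing the limit was not always enough; inconclusive means only one of those two conditions holds; inactive means neither condition holds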
Pf Dd2 growth – inhibitors of Plasmodium falciparum Dd2 growth | P. falciparum Dd2 growth, SYBR Green, 72 h; hits give low values | activity change, % at 10 µM | 2.3% of 94,000 active; in the data active means activity change below about -80%; inconclusive means no clear call, values can overlap the other calls
GASC1 inh – blocks human GASC-1 (KDM4C) demethylase activity; 0.15% of 96,000 active; AID 720574; GST-KDM4C 2-372, H3K9me3 peptide, LANCE TR-FRET; inhibition, % at 12.5 µM; Q9H3R0;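 active means mean replicate inhibition above about 25%, with at least 55% of replicates also reaching it, limit read from the data, passing the limit was not always enough; inconclusive means only one of those two conditions met; inactive means neither condition met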
Target sequence (Q9H3R0 2-372 limits assumed): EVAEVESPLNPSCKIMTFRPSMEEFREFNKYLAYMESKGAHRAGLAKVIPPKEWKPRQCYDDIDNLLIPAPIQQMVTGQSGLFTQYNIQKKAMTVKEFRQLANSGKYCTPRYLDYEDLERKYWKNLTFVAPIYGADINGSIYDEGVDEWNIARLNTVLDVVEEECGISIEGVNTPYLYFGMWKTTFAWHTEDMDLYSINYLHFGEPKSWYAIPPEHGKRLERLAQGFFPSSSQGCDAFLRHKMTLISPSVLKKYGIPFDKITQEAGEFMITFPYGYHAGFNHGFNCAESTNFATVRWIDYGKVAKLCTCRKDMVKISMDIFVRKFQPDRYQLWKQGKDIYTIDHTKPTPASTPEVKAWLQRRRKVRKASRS
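Material: N-terminal GST-fused human GASC-1 (KDM4C) fragment, residues 2-372. Input: 10 nM enzyme. Incubation: enzyme reaction 30 min, then detection 60 min, both room temperature. Doses: one test concentration per compound. Read-out basis: inhibition from TR-FRET ratio decrease. Detection: LANCE TR-FRET, excitation 340 nm, emissions 618 and 671 nm.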
T cruzi growth-2 – Trypanosoma cruzi proliferation inhibition; shares compounds with T cruzi growth-1; T. cruzi beta-gal in NIH3T3, GalScreen luminescence, 90 h; inhibition, % at 8.35 µM; 72% of 5,600 active; AID 651739;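 active means mean replicate inhibition above about 95% and at least 55% of replicates individually reaching it, limit read from the data; inconclusive means only one of the two criteria is met; inactive means neither criterion is met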
T cruzi growth-3 – Trypanosoma cruzi proliferation inhibition. inhibition, % at 2.09 µM. T. cruzi beta-gal in NIH3T3, GalScreen luminescence, 90 h. 21% of 5,600 active. shares compounds with T cruzi growth-1;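 active means mean inhibition above about 95%, with at least 55% of replicates also reaching it, limit read from the data; inconclusive means meets just one of the two conditions; inactive means meets neither condition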
3T3 cytotox – cytotoxicity in mouse NIH/3T3 fibroblasts | shares compounds with T cruzi growth-1 | AID 651742 | cytotoxicity (signal decrease), % at 8.35 µM | 14% of 5,600 active | NIH/3T3 viability, CellTiter-Glo ATP luminescence, 90 h;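 active means mean signal decrease across replicates above about 35% based on untreated-well scatter, with enough replicates individually passing, limit read from the data; inconclusive means no rule stated though some were filed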
3T3 cytotox 2 – NIH/3T3 (mouse) viability loss; NIH/3T3 viability, CellTiter-Glo ATP luminescence, 90 h; inhibition, % at 24.9 µM; 56% of 5,600 active; shares compounds with T cruzi growth-1;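 active means mean loss of cell viability signal at or above a set limit, and enough replicates individually reaching it; inconclusive means meets only the mean limit or only the replicate share; inactive means meets neither condition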
Numbers stand for hits; 0 = inactive; ? = inconclusive; - = not tested or not shown. Hits are enriched below; roughly 5.8% of the tested compounds scored in any of these assays.

SMILES	IDH1 mut inh	T cruzi growth-1	Pf Dd2 growth	GASC1 inh	T cruzi growth-2	T cruzi growth-3	3T3 cytotox	3T3 cytotox 2
COc1ccc2c3c(n(C)c2c1)[C@@H](CO)N(C(=O)C1CCC1)CC31CCN(C(=O)CN(C)C)CC1	-	-	0	0	-	-	-	-
O=C(Nc1ccc(Cl)cc1)N1C[C@H]2[C@@H](c3ccccc31)[C@@H](CO)N2C(=O)c1cccnc1	-	0	0	0	-	-	-	-
COc1ccccc1-c1ccc2c(c1)O[C@@H](CN(C)S(=O)(=O)c1ccc(F)cc1)[C@H](C)CN([C@@H](C)CO)S2(=O)=O	0	108	-82	0	109	0	0	?
CO[C@H](CN(C)C(=O)Nc1ccc(C(F)(F)F)cc1)[C@@H](C)CN(Cc1ccccc1Cl)[C@@H](C)CO	0	101	0	0	101	0	47	104
COCC(=O)N1CCCCN2[C@H](C1)[C@H](c1ccc(C#Cc3ccc(OC)cc3)cc1)[C@@H]2CO	-	105	0	0	95	0	0	89
O=C(NC1CCCC1)N1CCCCN2[C@H](CO)[C@H](c3ccc(-c4ccccc4)cc3)[C@@H]2C1	-	113	0	0	113	0	0	63
O=C(C[C@H]1CC[C@@H]2[C@H](COC[C@@H](O)CN2S(=O)(=O)c2cccc(Cl)c2)O1)NCCCN1CCOCC1	-	-	0	0	-	-	-	-
CCCNC(=O)C[C@@H]1C[C@H]2c3cc(NC(=O)CC4CC4)ccc3O[C@H]2[C@@H](CO)O1	0	0	0	0	-	-	-	-
Cc1cccc(S(=O)(=O)N(C)C[C@H]2OCc3ccccc3-c3c(n(C)c4ccccc34)C(=O)N([C@H](C)CO)C[C@@H]2C)c1	-	0	0	0	-	-	-	-
C[C@@H]1CCCCO[C@H](CN(C)S(=O)(=O)c2ccc(Cl)cc2)[C@@H](C)CN([C@@H](C)CO)C(=O)c2cc(NC(=O)Cc3ccccc3)ccc2O1	0	105	0	0	105	0	0	46
C[C@@H]1CCCCO[C@H](CN(C)C(=O)Nc2ccc(C(F)(F)F)cc2)[C@@H](C)CN([C@@H](C)CO)C(=O)c2cc(NC(=O)Nc3ccc(C(F)(F)F)cc3)ccc2O1	0	112.3	-88.0	0	107.5	115.5	0	?
CCCC#Cc1ccc2c(c1)O[C@@H](CN(C)S(=O)(=O)c1cccc(F)c1)[C@@H](C)CN([C@@H](C)CO)S2(=O)=O	0	121	0	0	105	102	0	84
C[C@H]1CCCCO[C@H](CN(C)C(=O)Nc2ccc(F)cc2)[C@@H](C)CN([C@@H](C)CO)C(=O)c2cc(NC(=O)Cc3ccccc3)ccc2O1	-	104.7	0	0	108.9	0	0	0
CO[C@H](CN(C)S(=O)(=O)c1cccc(Cl)c1)[C@H](C)CN([C@@H](C)CO)S(=O)(=O)c1ccc(Cl)cc1	0	0	0	0	-	-	-	-
C[C@H](CO)N1C[C@H](C)[C@H](CN(C)C(=O)Nc2ccc3c(c2)OCO3)OCCCC[C@H](C)Oc2ccc(NC(=O)NC3CCCCC3)cc2C1=O	0	110	0	0	105	0	0	0
C/C=C/c1ccc([C@@H]2[C@H]3CN(S(=O)(=O)c4ccc(OC)cc4)CCCCN3[C@H]2CO)cc1	-	?	0	0	102.5	0	0	68.0
C[C@@H]1CN([C@H](C)CO)C(=O)c2cc(NC(=O)c3ccncc3)ccc2O[C@@H](C)CCCCO[C@H]1CN(C)S(=O)(=O)c1ccc(Cl)cc1	0	0	0	0	-	-	-	-
COc1ccc2c3c(n(C)c2c1)[C@H](CO)N(C(=O)C1CCC1)CC31CCN(C(=O)Nc2cccc(F)c2)CC1	-	-	0	0	-	-	-	-
C[C@H]1CN([C@@H](C)CO)C(=O)c2cc(C3=CCCCC3)cnc2O[C@H]1CN(C)C(=O)Nc1ccc(F)cc1	0	0	0	0	-	-	-	-
C[C@@H]1CCCCO[C@@H](CN(C)Cc2ccc(C(=O)O)cc2)[C@H](C)CN([C@H](C)CO)C(=O)c2cc(NC(=O)C3CCCCC3)ccc2O1	0	0	0	0	-	-	-	-
C[C@@H]1CN([C@H](C)CO)C(=O)c2cc(NC(=O)C3CCCCC3)ccc2O[C@@H](C)CCCCO[C@H]1CN(C)C(=O)NC1CCCCC1	-	114	0	0	98	0	0	0
C[C@@H]1CCCCO[C@@H](CN(C)Cc2ccc3c(c2)OCO3)[C@H](C)CN([C@H](C)CO)C(=O)c2cc(NC(=O)Nc3ccc(F)cc3)ccc2O1	-	?	0	0	97	100	0	104
COc1cccc(C#Cc2ccc3c(c2)[C@@H]2[C@@H](CCN2C(C)=O)[C@@H](CO)N3)c1	-	0	0	0	-	-	-	-
Cc1ccc(S(=O)(=O)N(C)C[C@@H]2Oc3cc(C#CC4CCCC4)ccc3S(=O)(=O)N([C@H](C)CO)C[C@@H]2C)cc1	0	124.7	0	0	0	102.9	0	0
C[C@@H](O)C#Cc1ccc([C@H]2[C@H]3CN(S(=O)(=O)Cc4ccccc4)CCCCN3[C@H]2CO)cc1	-	0	0	0	-	-	-	-
SMILES	IDH1 mut inh	T cruzi growth-1	Pf Dd2 growth	GASC1 inh	T cruzi growth-2	T cruzi growth-3	3T3 cytotox	3T3 cytotox 2
C[C@@H]1CN([C@@H](C)CO)C(=O)c2ccccc2-c2ccccc2CO[C@@H]1CN(C)C(=O)Nc1ccccc1	-	0	0	0	-	-	-	-
C[C@@H]1CN([C@@H](C)CO)C(=O)c2cc(NC(=O)Nc3ccc(F)cc3)ccc2O[C@@H](C)CCCCO[C@H]1CN(C)S(=O)(=O)c1ccccc1	-	106	0	0	112	0	0	0
COc1ccc(-c2ccc3c(c2)[C@@H]2[C@@H](CCN2C(=O)c2ccc4c(c2)OCO4)[C@@H](CO)N3C)cc1	-	99.5	0	0	105.2	100.0	0	0
CC(C)CC#Cc1ccc2c(c1)O[C@@H](CN(C)C(=O)c1ccncc1)[C@@H](C)CN([C@H](C)CO)S2(=O)=O	0	104	0	0	107	0	0	71
COc1ccccc1NC(=O)N[C@@H]1CC[C@H](CCn2cc(C3(O)CCCC3)nn2)O[C@H]1CO	0	0	0	0	-	-	-	-
C[C@H](CO)N1C[C@H](C)[C@@H](CN(C)S(=O)(=O)c2ccccc2F)Oc2ncc(/C=C/c3ccccc3)cc2C1=O	0	125.9	0	0	101.2	0	0	0
C[C@@H]1CN([C@@H](C)CO)S(=O)(=O)c2ccc(C#CCN(C)C)cc2O[C@H]1CN(C)Cc1ccccc1F	0	116	0	0	?	0	51	105
CN1c2ccc(-c3ccc(F)cc3)cc2[C@@H]2[C@@H](CCN2C(=O)C2CCOCC2)[C@@H]1CO	-	97.8	0	0	106.0	0	0	0
Cc1ncc(CO)c(/C=N/NC(=O)CCCCCCC(=O)Nc2ccccc2O)c1O	0	-	-	-	-	-	-	-
